Reference: ChEMBL document CHEMBL1123507, “Antipicornavirus activity of substituted phenoxybenzenes and phenoxypyridines” (J Med Chem, 1986)
In brackets after ≈: the same amount, converted by molar mass.

How the values were obtained:
HeLa = test: Cytotoxicity concentration in HeLa cells; format: cell-based; conditions: human
Method in brief: (§1)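 HeLa monolayers were seeded at (1.0-1.3) × 10^5 cells/well, grown 24 h at 36 °C in 5% CO2 to 60–75% cover, then refed with maintenance medium (1-2% heat-inactivated FCS) containing two-fold serial compound dilutions made from a 200 μg/mL stock in Me2SO/medium, with final Me2SO ≤0.1%. Cells were challenged with 10-100 TCID50 virus, and CPE was read microscopically at 48 and 72 h. MIC50 was the lowest concentration giving ≥50% CPE reduction versus virus control. Cytotoxicity was the lowest concentration causing cell death, a growth change or a morphology change in uninfected cultures.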

Coxsackievirus [1] = test: Ratio of the MIC50 of 6-(4-Nitro-phenoxy)-nicotinonitrile compared to compound obtained in the same test for coxsackie A21; format: functional
Method in brief: (§2)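 Relative activity was calculated as the MIC50 of the positive control 5-cyano-2-(4-nitrophenoxy)pyridine divided by the MIC50 of the test compound. Both were measured in parallel in the same HeLa CPE test (48/72 h microscopic reading) against RV-1A, RV-2 or coxsackievirus A21.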

Coxsackievirus [2] = test: Lowest concentration to reduce viral effect by 50% or more against coxsackie virus A21; format: functional; method in brief: as §1
Echovirus = test: Antiviral activity against Echo 12; format: functional; method in brief: as §1
Mengo virus = test: Antiviral activity against mengo; format: functional; conditions: Cardiovirus A; method in brief: as §1
Enterovirus C = test: Antiviral activity against Poliovirus type 2; format: functional
Method in brief: (§3)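 HeLa monolayers (1.0-1.3×10^5 cells/well, grown 24 h at 36 °C to 60-75% cover) refed with maintenance E-MEM (1-2% heat-inactivated FCS) holding two-fold serial dilutions from a 200 μg/mL DMSO stock (final DMSO ≤0.1%). Challenged with 10-100 TCID50 virus, 36 °C, 5% CO2. CPE read microscopically at 48 and 72 h. MIC50 is the lowest concentration cutting CPE ≥50% vs virus control.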

Enterovirus [3] = test: Antiviral activity against rhinovirus RV-9; format: functional; method in brief: as §1
Enterovirus [4] = test: Compound was evaluated for inhibition of rhinovirus RV-Hanks 75%; format: functional
Enterovirus [5] = test: Antiviral activity against rhinovirus RV-10; format: functional; method in brief: as §1
Enterovirus [6] = test: Antiviral activity against rhinovirus RV-13; format: functional; method in brief: as §1
Enterovirus [7] = test: Antiviral activity against rhinovirus RV-14; format: functional; method in brief: as §1
Enterovirus [8] = test: Antiviral activity against rhinovirus RV-1B; format: functional; method in brief: as §1
Enterovirus [9] = test: Antiviral activity against rhinovirus RV-21; format: functional; method in brief: as §3
Enterovirus [10] = test: Antiviral activity against rhinovirus RV-29; format: functional; method in brief: as §1
Enterovirus [11] = test: Antiviral activity against rhinovirus RV-32; format: functional; method in brief: as §1
Enterovirus [12] = test: Antiviral activity against rhinovirus RV-33; format: functional; method in brief: as §1
Enterovirus [13] = test: Antiviral activity against rhinovirus RV-39; format: functional; method in brief: as §1
Enterovirus [14] = test: Antiviral activity against rhinovirus RV-4; format: functional; method in brief: as §1
Enterovirus [15] = test: Antiviral activity against rhinovirus RV-49; format: functional; method in brief: as §1
Enterovirus [16] = test: Antiviral activity against rhinovirus RV-Hanks; format: functional; method in brief: as §1
Enterovirus [17] = test: Antiviral activity against rhinovirus RV-55; format: functional; method in brief: as §1
Enterovirus [18] = test: Antiviral activity against rhinovirus RV-64; format: functional; method in brief: as §1
Enterovirus [19] = test: Antiviral activity against rhinovirus RV-68; format: functional; method in brief: as §1
Enterovirus [20] = test: Antiviral activity against rhinovirus RV-74; format: functional; method in brief: as §1
Enterovirus [21] = test: Antiviral activity against rhinovirus RV-8; format: functional; method in brief: as §1
Enterovirus [22] = test: Lowest concentration to reduce viral effect by 50% or more against Rhinovirus (RV)-2; format: functional; method in brief: as §1
Enterovirus [23] = test: Ratio of the MIC50 of 6-(4-Nitro-phenoxy)-nicotinonitrile compared to compound obtained in the same test for Rhinovirus (RV)-2; format: functional; method in brief: as §2
Enterovirus [24] = test: Lowest concentration to reduce viral effect by 50% or more against Rhinovirus (RV)-1A; format: functional; method in brief: as §1
Enterovirus [25] = test: Ratio of the MIC50 of 6-(4-Nitro-phenoxy)-nicotinonitrile compared to compound obtained in the same test for Rhinovirus (RV)-1A; format: functional; method in brief: as §2
Coxsackievirus [26] = test: Antiviral activity against coxsackie B4; format: functional; method in brief: as §1
Enterovirus [27] = test: Antiviral activity against rhinovirus RV-5; format: functional; method in brief: as §1
Coxsackievirus [28] = test: Antiviral activity against rhinovirus Coxsackie B3; format: functional; method in brief: as §1
Enterovirus [29] = test: Antiviral activity against rhinovirus RV-44; format: functional; method in brief: as §1
Enterovirus [30] = test: Compound was evaluated for inhibition of rhinovirus RV-Hanks at a dose of 50 ug/mL by < 50%; format: functional

SMILES: CS(=O)(=O)c1ccc(Oc2ccc(Cl)c(Cl)c2)nc1
- Toxicity (HeLa): 157 µM
- Relative activity (Coxsackievirus [1]): 0.65
- MIC50 (Coxsackievirus [2]): 20 µM (≈ 6.36 µg/mL)
- MIC (Echovirus): < 4.1 µM
- MIC (Mengo virus): > 16 µM
- MIC (Enterovirus C): > 39 µM
- MIC (Enterovirus [3]): 31 µM (≈ 9.86 µg/mL)
- Inhibition (Enterovirus [4]): 65%
- MIC (Enterovirus [5]): < 4.1 µM
- MIC (Enterovirus [6]): > 16 µM
- MIC (Enterovirus [7]): > 31 µM
- MIC (Enterovirus [8]): < 0.94 µM
- MIC (Enterovirus [9]): 31 µM (≈ 9.86 µg/mL)
- MIC (Enterovirus [10]): 4.1 µM (≈ 1.3 µg/mL)
- MIC (Enterovirus [11]): 4.1 µM (≈ 1.3 µg/mL)
- MIC (Enterovirus [12]): 2 µM (≈ 0.636 µg/mL)
- MIC (Enterovirus [13]): 20 µM (≈ 6.36 µg/mL)
- MIC (Enterovirus [14]): 79 µM (≈ 25.1 µg/mL)
- MIC (Enterovirus [15]): < 2 µM
- MIC (Enterovirus [16]): 31 µM (≈ 9.86 µg/mL)
- MIC (Enterovirus [17]): < 2 µM
- MIC (Enterovirus [18]): 0.94 µM (≈ 0.299 µg/mL)
- MIC (Enterovirus [19]): > 31 µM
- MIC (Enterovirus [20]): 7.9 µM (≈ 2.51 µg/mL)
- MIC (Enterovirus [21]): > 39 µM
- MIC50 (Enterovirus [22]): 2 µM (≈ 0.636 µg/mL)
- Relative activity (Enterovirus [23]): 10.4
- MIC50 (Enterovirus [24]): 1 µM (≈ 0.318 µg/mL)
- Relative activity (Enterovirus [25]): 10.4
- MIC (Coxsackievirus [26]): 39 µM (≈ 12.4 µg/mL)
- MIC (Enterovirus [27]): > 39 µM
- MIC (Coxsackievirus [28]): > 7.9 µM
- MIC (Enterovirus [29]): 16 µM (≈ 5.09 µg/mL)
- inhibition at 50 µg/mL (Enterovirus [30]): 25%
